Measurements collected from several papers.
Compare with care: the assays were run in different laboratories.
Target: Tyrosine-protein kinase ABL2 (ABL2, Homo sapiens, UniProt P42684)

Compound | effect on | action | technique | concentration | quantity | result
Cc1cnc(NC2CCOCC2)nc1-n1cnc(C(=O)NC(CN)c2cc(F)cc(Cl)c2)c1 (centres unmarked) | enzyme activity | inhibitor | radiometric | 1 µM | remaining activity | 87%
COc1cc2nccc(Oc3ccc(NC(=O)c4c5n(n(-c6ccc(F)cc6)c4=O)CCCC5)cc3)c2cc1OC | enzyme activity | inhibitor | – | 0.1 µM | inhibition | 36%
COc1cc2ncnc(Nc3ccc(Oc4ccccc4)c(C)c3C)c2cc1OC | enzyme activity | inhibitor | – | 1 µM | inhibition | 6%
CCN(CC)c1ccc(C2=NNC(=O)CC2C)cc1[N+](=O)[O-] (centres unmarked) | enzyme activity | inhibitor | – | 10 µM | remaining activity | 89%
N#CCCc1ccc2c(c1)-c1[nH]c3ccc([N+](=O)[O-])cc3c1CC(=O)N2 | cell-free assay | – | – | 0.5 µM | remaining signal | 49.8%
CNC(=O)c1cc(Oc2ccc(NC(=O)Nc3ccc(Cl)c(C(F)(F)F)c3)cc2)ccn1 | enzyme activity | inhibitor | – | 10 µM | inhibition | 48%
CNc1cccc2cc(C(=O)Nc3ccc(C(=O)O)cc3)c(=O)[nH]c12 | enzyme activity | inhibitor | – | 10 µM | inhibition | -3.6%
CN(C(=O)c1ccccc1)c1cc(N(C)c2ccc3c(c2)CCc2ccc(C(=O)NCCN4CCOCC4)cc2C3=O)ccc1F | cell-free assay | – | competition with immobilised ligand | 1 µM | remaining binding | 100%
CCN(CC)CCNC(=O)c1c(C)[nH]c(/C=C2\C(=O)Nc3ccc(F)cc32)c1C | binding | – | competition with immobilised ligand | 10 µM | inhibition | 77%
O=C(Nc1cnn(-c2csc(C(=O)NC3COC3)c2)c1)Nc1ccccc1Cl | enzyme activity | inhibitor | – | 5 µM | remaining activity | 92.7%
O=C1NC(c2ccccn2)Sc2ccccc21 (centres unmarked) | cell-free assay | – | competition with immobilised ligand | 1 µM | remaining binding | 85%
Cc1ccc(NC(=O)c2ccc(C)c(C(F)(F)F)c2)cc1C#Cc1nn(C2CCC(O)CC2)c2ncnc(N)c12 (centres unmarked) | cell-free assay | – | – | 10 µM | remaining signal | 0%
CN(C)c1ncnc(-c2ccc3nc(Nc4cc(CN5CCN(C(=O)CC(F)(F)F)CC5)ccn4)[nH]c3c2)c1Cl | cell-free assay | – | competition with immobilised ligand | 1 µM | remaining binding | 71%
CNC(=O)c1cc2c(Oc3ccc(NC(=O)C4(C(=O)Nc5ccc(F)cc5)CC4)cc3)ccnc2cc1OC | enzyme activity | inhibitor | radiometric | 1 µM | inhibition | 88%
CCCOc1ccc(OC)c(F)c1C(=O)c1ccc(C(=O)N[C@@H]2CNC[C@H]2NC(=O)c2ccc3[nH]ncc3c2)cc1 | enzyme activity | inhibitor | – | 10 µM | remaining activity | 89%
CC(C)(O)[C@H]1CC[C@H](Nc2ccc3ncc(-c4cccc(C(F)(F)F)c4)n3n2)CC1 | enzyme activity | inhibitor | – | 1 µM | remaining activity | 76.5%
O=C1NC(=O)c2cc(Nc3ccc(F)cc3)c(Nc3ccc(F)cc3)cc21 | cell-free assay | – | – | 0.5 µM | remaining signal | 89.6%
Cc1nccc(COC(=O)N2C[C@@H]3[C@@H](CNC(=O)c4ccc5[nH]nnc5c4)[C@@H]3C2)n1 | cell-free assay | – | competition with immobilised ligand | 1 µM | remaining binding | 90%
Cc1sc(C(=O)NC2COC2)cc1-n1cc(NC(=O)Nc2c(F)cccc2Cl)cn1 | enzyme activity | inhibitor | – | 10 µM | remaining activity | 123%
COc1cc(-c2cn(C3CCc4ccccc4N(CC(F)(F)F)C3=O)nn2)ccc1-n1ccc(C)n1 (centres unmarked) | cell-free assay | – | competition with immobilised ligand | 1 µM | remaining binding | 100%
CC(C)(C)c1nc(-c2cccc(NS(=O)(=O)c3c(F)cccc3F)c2F)c(-c2ccnc(N)n2)s1 | enzyme activity | inhibitor | radiometric | 1 µM | remaining activity | 77%
Cn1cc(Cl)c2c(Oc3c(F)cc(Nc4cc(Cl)nc(N)n4)cc3F)ccnc21 | cell-free assay | – | competition with immobilised ligand | 0.1 µM | remaining binding | 99%
Cc1ccc(Nc2nccc(N(C)c3ccc4c(C)n(C)nc4c3)n2)cc1S(N)(=O)=O | enzyme activity | inhibitor | – | 0.3 µM | inhibition | 24%
